Assay results gathered from unrelated publications.
pIC50: −log10 of the molar value.

SMILES | cell line | test | conditions | measurement | result
O=C(c1cc(Cc2n[nH]c(=O)c3ccccc23)ccc1F)N1CCN(C(=O)C2CC2)CC1 | SK-OV-3 | colony formation | – | pIC50 | 5.12
CCc1ccc(N2NC(=O)/C(=C/c3ccc(-c4ccc(S(=O)(=O)Nc5nccs5)cc4)o3)C2=O)cc1 | MEF | cell growth or viability, MTT | 72 h | pIC50 | 4.30
CC1=C(O)C(=O)C=C2C1=CC=C1[C@@]2(C)CC[C@@]2(C)[C@@H]3C[C@](C)(C(=O)OCCCBr)CC[C@]3(C)CC[C@]12C | AGS | cell growth or viability, MTT | 48 h | pIC50 | 6.44
O=C1NCCc2[nH]c(-c3ccncc3)cc21 | EKVX | cell growth or viability | – | pIC50 | < 5.00
COc1ccc(Br)cc1/C=C/C(=O)c1ccc(NC(C)=O)cc1 | MEF | cell growth or viability, MTT | 72 h | pIC50 | 6.00
CC1=C(O)C(=O)C=C2C1=CC=C1[C@@]2(C)CC[C@@]2(C)[C@@H]3C[C@](C)(C(=O)OCCCN4C(=O)C5C=CC=CC5C4=O)CC[C@]3(C)CC[C@]12C (some centres unmarked) | AGS | cell growth or viability, MTT | 48 h | pIC50 | 6.43
COc1c(C)c(OS(=O)(=O)c2ccc3ccccc3c2)c(C)c(OS(=O)(=O)c2ccc3ccccc3c2)c1C(=O)/C=C/c1ccccc1 | KKU-M213 | cell growth or viability, SRB | 72 h | pIC50 | < 4.30
COc1cccc2c1C(=O)c1c(O)c3c(c(O)c1C2=O)C[C@@](O)(C(=O)CO)C[C@@H]3O[C@H]1C[C@H](N)[C@H](O)[C@H](C)O1 | ChaGo-K-1 | cell growth or viability, MTT | 48 h | IC50 | 0.65 µg/mL
CCN1C(=O)N(c2c(F)c(OC)cc(OC)c2F)Cc2cnc3[nH]c(CN4CCOCC4)cc3c21 | JMSU-1 | cell growth or viability, ATP luminescence | 96 h | pIC50 | 8.06
CCSC(=O)c1ncn2c(=O)n(C)nnc12 | U-87 MG | cell growth or viability, resazurin | 7 days | pIC50 | 4.19
C=CC(=O)Nc1cc(Nc2nccc(-c3cn(C)c4ccccc34)n2)c(OC)cc1N(C)CCN(C)C | PC-9 | cell growth or viability, ATP luminescence | 72 h | pIC50 | 8.37
CC1=C(O)C(=O)C=C2C1=CC=C1[C@@]2(C)CC[C@@]2(C)[C@@H]3C[C@](C)(C(=O)OCCO)CC[C@]3(C)CC[C@]12C | AGS | cell growth or viability, MTT | 48 h | pIC50 | 6.33
COc1ccc(C2=N[C@@H](c3ccc(Cl)cc3)[C@@H](c3ccc(Cl)cc3)N2C(=O)N2CCNC(=O)C2)c(OC(C)C)c1 | DU-4475 | cell growth or viability, MTS | 48 h | pIC50 | 5.40
CC1=C(O)C(=O)C=C2C1=CC=C1[C@@]2(C)CC[C@@]2(C)[C@@H]3C[C@](C)(C(=O)OCCCCCCO)CC[C@]3(C)CC[C@]12C | AGS | cell growth or viability, MTT | 48 h | pIC50 | 6.44
C#CCSc1nc(Sc2nnnn2-c2ccccc2)c2nnn(Cc3ccc(OC)cc3)c2n1 | Raji | cell growth or viability, MTS | 6 days | pIC50 | 5.48
Cn1nnc2c(C(N)=O)ncn2c1=O | IMR-32 | cell growth or viability | – | pIC50 | 4.09
CC1=C(O)C(=O)C=C2C1=CC=C1[C@@]2(C)CC[C@@]2(C)[C@@H]3C[C@](C)(C(=O)OCCCCCCCO)CC[C@]3(C)CC[C@]12C | AGS | cell growth or viability, MTT | 48 h | pIC50 | 6.39
CCCCN(CCCC)C(=O)c1ncn2c(=O)n(C)nnc12 | U-87 MG | cell growth or viability, resazurin | 7 days | pIC50 | 4.57
CC1=C(O)C(=O)C=C2C1=CC=C1[C@@]2(C)CC[C@@]2(C)[C@@H]3C[C@](C)(C(=O)OCCCCCO)CC[C@]3(C)CC[C@]12C | AGS | cell growth or viability, MTT | 48 h | pIC50 | 6.37
COc1cc(/C=C2\SC(=O)NC2=O)ccc1OCc1ccc(Cl)cc1Cl | MEF | cell growth or viability, MTT | 72 h | pIC50 | 5.07
